# Screens from PubChem.
# Thrombin inh: thrombin (human) inhibition | P00734 | alpha-thrombin, Boc-VPR-AMC fluorogenic substrate cleavage | inhibition, % at 5 µM | actives 0.26% (n = 220,000) | AID 1046;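 active means inhibition at or above 40%; inactive means inhibition below 40%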;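 further: 0% = enzyme with no compound and 100% = wells without enzyme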
#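 System – human alpha-thrombin protein · Reagent – Boc-VPR-AMC substrate, 15 µM final · Compound – 5 µM single dose in 0.2% DMSO · Schedule – reaction at room temperature · Technique – AMC fluorescence at 355 nm excitation and 460 nm emission · Read-out basis – % inhibition relative to enzyme controls and enzyme-free blanks · Control set – no-compound enzyme wells and no-enzyme blanks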
# FXIIa inh 1536: blocks human coagulation factor XIIa protease activity | inhibition, % at 5 µM | purified FXIIa, Boc-QGR-AMC fluorogenic substrate, 2 h | AID 800 | actives 0.3% (n = 220,000); in the data active means inhibition above about 40%;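 further: 0% = enzyme with no compound and 100% = blank without enzyme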
# Wee1 stabilizer: inhibitors of human Wee1 degradation; HeLa Luc-Wee1K328M stability, luciferase luminescence; 100% = proteasome inhibitor MG132 effect; reporter increase, % at 5 µM; actives 1.2% (n = 220,000);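 active means activation above the mean of all tested compounds plus 3 SD, set per screening run, cut at about 8.8% in these data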;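 further: cells exposed to compound for 20 h before luminescence read; 0% = DMSO alone and 100% = MG132 at 30 µM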
# KLK5 inh: blocks human kallikrein 5 protease activity; recombinant hK5, fluorogenic AMC substrate cleavage; inhibition, % at 5 µM; actives 0.59% (n = 210,000);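 active means inhibition of 40% or more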;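 further: 0% = enzyme controls without compound and 100% = no-enzyme blanks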
# Platelet DG rel: modulates dense granule release in human platelets | human platelet-rich plasma, SFLLRN dense granule ATP release, luminescence | inhibition, %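 (compounds screened at 7.5 µM in platelet-rich plasma)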 | actives 0.22% (n = 300,000);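 active means mean replicate score, as percent of positive control, at or above 50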
# FXIa inh 1536: blocks human coagulation factor XIa protease activity; actives 0.14% (n = 220,000); purified FXIa, Boc-Glu-Ala-Arg-AMC fluorogenic substrate; P03951; AID 798; inhibition, % at 5 µM;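 active means inhibition of at least 40%; inactive means inhibition below 40%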;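 further: fluorescence of freed AMC excited at 355 nm; 0% = enzyme without compound and 100% = no enzyme blank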
# Target sequence (P03951 19-387 limits assumed): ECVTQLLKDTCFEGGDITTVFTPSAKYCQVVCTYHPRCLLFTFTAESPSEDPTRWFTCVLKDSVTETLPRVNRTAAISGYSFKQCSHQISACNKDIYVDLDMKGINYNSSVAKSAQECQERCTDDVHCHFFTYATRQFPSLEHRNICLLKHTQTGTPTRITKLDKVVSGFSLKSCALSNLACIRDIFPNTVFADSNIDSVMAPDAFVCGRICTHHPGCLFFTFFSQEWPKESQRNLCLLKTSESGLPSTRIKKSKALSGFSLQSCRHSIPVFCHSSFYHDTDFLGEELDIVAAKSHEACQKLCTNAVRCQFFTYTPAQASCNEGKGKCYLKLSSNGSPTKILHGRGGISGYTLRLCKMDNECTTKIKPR
# Target sequence (P03951 388-625 limits assumed): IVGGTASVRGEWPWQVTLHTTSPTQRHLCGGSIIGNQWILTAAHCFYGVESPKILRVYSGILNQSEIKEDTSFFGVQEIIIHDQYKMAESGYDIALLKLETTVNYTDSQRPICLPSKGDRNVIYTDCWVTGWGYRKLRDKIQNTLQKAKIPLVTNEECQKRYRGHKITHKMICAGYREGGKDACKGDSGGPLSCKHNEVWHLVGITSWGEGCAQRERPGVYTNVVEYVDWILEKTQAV
# Wee1 stab conf: human Wee1 degradation inhibition, confirmation; shares compounds with Wee1 stabilizer; HeLa Luc-Wee1K328M degradation, luminescence; vehicle 0%, proteasome-blocked wells 100%; activation, % at 5 µM; actives 4% (n = 1,100); AID 1410; in the data active means activation above about 8.9%
# * marks the source's active call; other numbers are inactive results; nt = no result shown. Rows were chosen to be rich in hits. Some 1.8% of all compounds tested hit in one or more screens of this group.
SMILES,Thrombin inh,FXIIa inh 1536,Wee1 stabilizer,KLK5 inh,Platelet DG rel,FXIa inh 1536,Wee1 stab conf
O=c1c2c(ncn2C2CCCC2)n(Cc2ccccc2)c(=O)n1CCOc1ccccc1,0,3,14*,3,-11,3,1
O=C(Nc1ccc(Oc2ccccc2)cc1)c1cnc2n(c1=O)CCS2,0,2,4,-8,10,-4,nt
O=[N+]([O-])c1ccc(COc2cccc(CNc3ccc(F)cc3)c2)cc1,-16,7,15*,-2,-8,3,0
O=C(Cn1cnc2sc3c(c2c1=O)CCCC3)NCC(=O)Nc1ccc(F)cc1F,nt,nt,nt,nt,-2,nt,nt
CCS(=O)(=O)N1CCN(c2ccc([N+](=O)[O-])c(NCC3CCCO3)c2)CC1 (stereo not drawn),-2,2,12*,nt,4,-3,1
CCCOc1ccc(C(=O)CCN2CCN(C(=O)OCC)CC2)cc1,-4,-2,17*,-23,nt,-10,0
COC(=O)c1ccccc1NC(=S)NC(=O)COc1ccc(C(C)C)cc1,-5,9,-4,-12,12,3,nt
CC(=O)NS(=O)(=O)c1ccc(NC(=O)CSc2ccc(Cl)cc2)cc1,-8,2,13*,-1,0,-7,1
COc1cccc(C(C(=O)NC2CCCC2)N(C(=O)c2ccco2)c2ccc(NC(C)=O)cc2)c1OC (stereo not drawn),nt,nt,nt,nt,-20,nt,nt
O=C(N=C1N=C2C=CC=CN2Cc2ccccc21)c1ccc(S(=O)(=O)N2CCOCC2)cc1,-1,7,-2,0,3,5,nt
Cc1ccc(NC(=O)CSc2nnc(-c3cccs3)o2)cc1S(=O)(=O)N(C)C,-3,2,21*,nt,3,-1,2
Cc1cc(N=Cc2c(O)ccc3cc(Br)ccc23)no1,-5,9,0,-17,-3,-1,nt
CCSc1nn2c(=O)c3ccccc3nc2s1,2,23,15*,-2,-1,3,1
O=C(CN(Cc1ccccc1)C(=O)CCC(=O)Nc1ccccn1)NCc1ccco1,-5,24,12*,-4,-1,15,-1
CCC(C)(C)NC(=O)C(c1ccncc1)N(C(=O)Cn1nnc2ccccc21)c1cc2c(cc1C(C)=O)OCO2 (stereo not drawn),-2,8,14*,-2,8,-5,3
Cc1ccc(/C=c2\sc3nc(-c4ccco4)nn3c2=O)o1,3,8,0,1,0,3,nt
CCN(CC)CCN(C(=O)c1ccc(CN2CCCCC2)o1)C(C(=O)NC1CCCCC1)c1ccc(F)cc1 (stereo not drawn),6,-1,11*,-3,-2,-3,-2
Cc1cc(OCC(=O)NC2CCN(Cc3ccccc3)CC2)c2c(C)cc(=O)oc2c1,nt,nt,nt,nt,4,nt,nt
C=CCn1c(SCC(=O)N2CCN(c3ccccc3)CC2)nnc1-c1ccco1,-3,4,1,-3,-2,-1,nt
CC(C)OC(=O)CC1C(=O)NCCN1C(=O)COc1ccc(C(C)(C)C)cc1 (stereo not drawn),nt,nt,nt,nt,5,nt,nt
O=C(CN1CCCCCC1)NC(c1ccccc1)c1ccccc1,nt,nt,nt,nt,-2,nt,nt
COC(=O)c1ccccc1NC(=O)C(C)Oc1ccccc1 (stereo not drawn),-7,6,17*,-2,nt,4,2
COC(=O)c1[nH]c2cc(OC)ccc2c1NC(=O)CCN1CCCC(C)(C)C1,10,21,1,-12,-17,14,nt
Cc1ccc(C(=O)C(C)OC(=O)c2nc(Cl)ccc2Cl)cc1 (stereo not drawn),nt,nt,nt,nt,3,nt,nt
COc1ccc(C2c3ccc(O)cc3Oc3ncn4nc(-c5ccccn5)nc4c32)cc1OC (stereo not drawn),-2,7,4,-3,1,1,nt
SMILES,Thrombin inh,FXIIa inh 1536,Wee1 stabilizer,KLK5 inh,Platelet DG rel,FXIa inh 1536,Wee1 stab conf
CCOC(=O)c1[nH]c2c(c1-c1ccccc1)C(=O)CC(c1ccc(OC)c(OC)c1)C2 (stereo not drawn),-2,-2,20*,-8,5,-2,1
O=C(CCC1CCCC1)N1CCC(N2CCCCCC2)CC1,-3,2,12*,-7,6,-6,3
O=C(NC1CCCCCC1)C1Cc2ccccc2CN1C(=O)c1ccco1 (stereo not drawn),-8,1,21*,-4,-4,-4,3
CC(/C=C/c1ccccc1)=N/NC(=O)CNC(=O)c1ccccc1F,3,15,3,6,6,0,nt
COC(=O)C1=C(N)Oc2cc(C)n(Cc3ccncc3)c(=O)c2C1c1cccnc1 (stereo not drawn),nt,nt,14*,nt,0,nt,0
CC(=O)c1sc(NC(=O)c2ccccc2F)nc1-c1ccccc1,-21,10,14*,0,-3,-7,2
CCOC(=O)c1ccccc1NC(=O)COC(=O)CSc1ccccc1,nt,nt,nt,nt,-54,nt,nt
CC(=O)c1cccc2c(O)c(C3=Nc4ccccc4C3=O)[nH]c12,3,11,1,-6,11,2,nt
NC(=O)N\N=C/C=C/C=C/c1ccc(F)cc1,-7,2,-1,9,4,2,nt
COc1ccc(C2c3ccc(O)cc3Oc3ncn4nc(-c5ccccn5)nc4c32)cc1 (stereo not drawn),-2,8,11*,1,4,1,0
Cc1ccc(C)c(NC(=O)CN(C)C(=O)c2cccc(S(=O)(=O)N3CCN(Cc4ccccc4)CC3)c2)c1,nt,nt,nt,nt,-2,nt,nt
COc1ccc(C2c3ccc(O)cc3Oc3ncn(Cc4ccccc4)c(=N)c32)cc1OC (stereo not drawn),9,9,19*,0,-1,-3,0
C#CCOCCOCCOCCNc1nc(N2CCN(C(=O)[C@H]([C@@H](C)CC)n3cc([C@@H](N)CC(C)C)nn3)CC2)nc(N2CCN(C(=O)[C@H](CCCCN)n3cc([C@@H](N)C(C)CC)nn3)CC2)n1 (stereo partly drawn),-4,4,15*,-3,1,-2,-1
CCOc1ccc(Cn2ccnc2)cc1[N+](=O)[O-],14,15,16*,115*,-7,10,0
O=C(C[n+]1cn(C(F)F)c2ccccc21)c1ccc(OC(F)F)cc1,-3,6,15*,0,-1,-2,-1
CCc1ccc(NC(=O)Nc2cccc(OC)c2)cc1,-1,3,12*,-3,2,-5,3
O=C(CCc1ccccc1)Nc1ncc2c(n1)CCCC2=O,2,20,7,4,-5,7,nt
Cc1ccc(NC(=O)c2csc(-c3ccccc3)c2C)cc1,-1,7,2,-30,nt,-1,nt
O=S(=O)(Nc1ccc(F)cc1)N1CCOCC1,nt,nt,nt,nt,-3,nt,nt
CC(C)(C)C(=O)c1cnc(Nc2ccccc2Cl)s1,-7,-4,16*,13,-5,-6,4
CC(=O)Oc1ccc(N(C(C)=O)S(=O)(=O)c2ccc(C)cc2)c2ccccc12,nt,nt,nt,nt,-7,nt,nt
